Here are results for 23 molecules from ChEMBL document CHEMBL3046965, “Synthesis and quantitative structure-antifungal activity relationships of clovane derivatives against Botrytis cinerea” (2009).

Holding throughout (type): functional
Common to all, as to details: UCA 992, 144 h

Assay [1] relates to Botrytis cinerea. In words: Antifungal activity against Botryotinia fuckeliana UCA 992 assessed as inhibition of radial growth at 100 ug/mL after 6 days relative to control. Put shortly: (§1)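 Radial growth assay on glucose-malt-peptone-agar (61 g/L, pH 6.5-7.0). Compounds dissolved in EtOH, giving 50-200 mg L-1 final in the medium, with equal EtOH in control and treated plates. A 5 mm mycelial disk from an actively growing culture was placed at the plate centre and radial growth followed for 6 days. % inhibition = 100 - [(treated growth/control growth) × 100]. At least three independent experiments, each in triplicate, ± SD.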

Assay [2] concerns Botrytis cinerea. In words: Antifungal activity against Botryotinia fuckeliana UCA 992 assessed as inhibition of radial growth at 50 ug/mL after 6 days relative to control. Put shortly:
as §1

In assay [3] the test system is Botrytis cinerea. In words: Antifungal activity against Botryotinia fuckeliana UCA 992 assessed as inhibition of radial growth at 200 ug/mL after 6 days relative to control. A digest of the protocol:
as §1

In the case of `CC1(C)C[C@H](OCCS)[C@]23CC[C@@H](O)[C@@](C)(CC[C@@H]12)C3`, in the assay on Botrytis cinerea [1], the inhibition at 100 µg/mL was found to be 27%. Further, the inhibition at 50 µg/mL in the assay with Botrytis cinerea [2] was 27%. Moreover, the inhibition at 200 µg/mL in the assay on Botrytis cinerea [3] was 28%.
On to `CO[C@H]1CC(C)(C)[C@@H]2CC[C@@]3(CO)C[C@]12CC[C@H]3O`, for which the inhibition at 100 µg/mL in the assay on Botrytis cinerea [1] was found to be 9%. In the assay with Botrytis cinerea [2], the inhibition at 50 µg/mL came out at 2%. Besides, the inhibition at 200 µg/mL with Botrytis cinerea [3] amounted to 24%.
With `CC1(C)C[C@H](OCCSc2ccccc2)[C@]23CC[C@@H](O)[C@@](C)(CC[C@@H]12)C3`, the inhibition at 100 µg/mL in the assay with Botrytis cinerea [1] is 12%. Further, the inhibition at 50 µg/mL with Botrytis cinerea [2] worked out at 6%. For the same molecule, in the assay on Botrytis cinerea [3], the inhibition at 200 µg/mL is 24%.
Consider `CC1(C)C[C@H](OCCO)[C@]23CC[C@@H](O)[C@@](C)(CC[C@@H]12)C3`, for which the inhibition at 100 µg/mL with Botrytis cinerea [1] was 54%. Besides, the inhibition at 50 µg/mL with Botrytis cinerea [2] amounted to 48%. Moreover, the inhibition at 200 µg/mL in the assay with Botrytis cinerea [3] is 60%.
The corresponding values for `CC1(C)C[C@H](OCCI)[C@]23CC[C@@H](O)[C@@](C)(CC[C@@H]12)C3` are 67%, 65% and 70%.
For `CC1(C)C[C@H](OCCn2ccnc2)[C@]23CC[C@@H](O)[C@@](C)(CC[C@@H]12)C3` the same measures were 84%, 67% and 98%.
On to `CC1(C)C[C@H](OCCSC(=N)N)[C@]23CC[C@@H](O)[C@@](C)(CC[C@@H]12)C3`, for which the inhibition at 100 µg/mL with Botrytis cinerea [1] came out at 83%. In the assay on Botrytis cinerea [2], the inhibition at 50 µg/mL worked out at 70%. Also, the inhibition at 200 µg/mL with Botrytis cinerea [3] came out at 97%.
The corresponding values for `CC1(C)C[C@H](OCC[N+](=O)[O-])[C@]23CC[C@@H](O)[C@@](C)(CC[C@@H]12)C3` are 86%, 80% and 90%.
The corresponding values for `CC1(C)C[C@H](SCCS)[C@]23CC[C@@H](O)[C@@](C)(CC[C@@H]12)C3` are 34%, 32% and 38%.
Consider `CC1(C)C[C@H](OCCOc2ccc([N+](=O)[O-])cc2)[C@]23CC[C@@H](O)[C@@](C)(CC[C@@H]12)C3`, for which, in the assay with Botrytis cinerea [1], the inhibition at 100 µg/mL came to 79%. The inhibition at 50 µg/mL in the assay with Botrytis cinerea [2] turned out to be 76%. Besides, the inhibition at 200 µg/mL in the assay on Botrytis cinerea [3] was found to be 81%.
With `CC1(C)C[C@H](OCCn2cncn2)[C@]23CC[C@@H](O)[C@@](C)(CC[C@@H]12)C3`, in the assay on Botrytis cinerea [1], the inhibition at 100 µg/mL turned out to be 57%. In addition, the inhibition at 50 µg/mL in the assay with Botrytis cinerea [2] was determined as 34%. Also, in the assay on Botrytis cinerea [3], the inhibition at 200 µg/mL stood at 86%.
For `CC1(C)C[C@H](OCCCl)[C@]23CC[C@@H](O)[C@@](C)(CC[C@@H]12)C3`, the inhibition at 100 µg/mL with Botrytis cinerea [1] came out at 64%. In addition, the inhibition at 50 µg/mL in the assay with Botrytis cinerea [2] came out at 56%. Moreover, the inhibition at 200 µg/mL in the assay with Botrytis cinerea [3] worked out at 66%.
The corresponding values for `CC(C)(C)O[C@H]1CC(C)(C)[C@@H]2CC[C@@]3(C)C[C@]12CC[C@H]3O` are 66%, 59% and 78%.
For `CC1(C)CC(=O)[C@]23CCC(=O)[C@@](C)(CC[C@@H]12)C3` the same measures were 25%, 21% and 36%.
The corresponding values for `CC1(C)C[C@H](OCCBr)[C@]23CC[C@@H](O)[C@@](C)(CC[C@@H]12)C3` are 73%, 68% and 77%.
As to `CO[C@H]1CC(C)(C)[C@@H]2CC[C@@]3(C)C[C@]12CC[C@@H]3O`, the inhibition at 100 µg/mL in the assay with Botrytis cinerea [1] was determined as 43%. Also, the inhibition at 50 µg/mL with Botrytis cinerea [2] is 29%. In addition, in the assay with Botrytis cinerea [3], the inhibition at 200 µg/mL stood at 65%.
The corresponding values for `CC1(C)C[C@H](O)[C@]23CC[C@H](O)[C@@](C)(CC[C@@H]12)C3` are 24%, 21% and 30%.
Turning to `CC1(C)C[C@H](OCCN)[C@]23CC[C@@H](O)[C@@](C)(CC[C@@H]12)C3`, the inhibition at 100 µg/mL in the assay with Botrytis cinerea [1] was determined as 82%. The inhibition at 50 µg/mL with Botrytis cinerea [2] came to 50%. Besides, the inhibition at 200 µg/mL in the assay on Botrytis cinerea [3] amounted to 97%.
The corresponding values for `CO[C@H]1CC(C)(C)[C@@H]2CC[C@@]3(C)C[C@]12CC[C@H]3O` [2BETA-METHOXYCLOVAN-9ALPHA-OL] are 60%, 49% and 83%.
In the case of `CC1(C)C[C@H](OCCN2C(=O)c3ccccc3C2=O)[C@]23CC[C@@H](O)[C@@](C)(CC[C@@H]12)C3`, the inhibition at 100 µg/mL with Botrytis cinerea [1] turned out to be 55%. Besides, the inhibition at 50 µg/mL in the assay on Botrytis cinerea [2] was found to be 50%. Further, the inhibition at 200 µg/mL in the assay with Botrytis cinerea [3] stood at 60%.
The corresponding values for `C=CCO[C@H]1CC(C)(C)[C@@H]2CC[C@@]3(C)C[C@]12CC[C@H]3O` are 72%, 63% and 82%.
For `CC1(C)C[C@H](O)[C@]23CC[C@@H](O)[C@@](C)(CC[C@@H]12)C3` [CLOVANEDIOL] the same measures were 50%, 36% and 63%.
Regarding `CO[C@H]1CC(C)(C)[C@@H]2CC[C@@]3(C)C[C@]12CCC3=O`, the inhibition at 100 µg/mL with Botrytis cinerea [1] is 42%. Moreover, the inhibition at 50 µg/mL in the assay with Botrytis cinerea [2] was 17%. Further, the inhibition at 200 µg/mL with Botrytis cinerea [3] was determined as 76%.

In general, inhibition refers to the share of the control response that was lost under treatment.
